Test results as given in ChEMBL document CHEMBL1208768, “Synthesis, selective anti-Helicobacter pylori activity, and cytotoxicity of novel N-substituted-2-oxo-2H-1-benzopyran-3-carboxamides” (Bioorg Med Chem Lett, 2010).
≈ marks a conversion by molar mass, not a printed value. Calls of active or inactive are those of the source. No cut-off for these calls is given here.

Tests used:
Klebsiella pneumoniae = test: Antibacterial activity against Klebsiella pneumoniae after 18 to 22 hrs by broth microdilution method; assay type: functional
Method in brief: (§1)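 Clinical respiratory-tract isolates from patients, subcultured for purity and identified conventionally. Broth microdilution per NCCLS in Mueller–Hinton II broth; each plate had growth controls (bacteria, no compound) and medium-only controls. Incubation 18–22 h at 35 °C. MIC taken as the lowest concentration giving complete growth inhibition by unaided eye.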

Staphylococcus hominis = test: Antibacterial activity against Staphylococcus hominis after 18 to 22 hrs by broth microdilution method; assay type: functional; method in brief: as §1
[1] = Cytotoxicity against human EAhy926 cells assessed as cell survival at 0.5 ug/mL after 24 hrs by trypan blue exclusion assay; assay type: cell-based, EA.hy 926; conditions: read-out: Survival
Method in brief: (§2)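 EAhy cells in DMEM (high glucose) with 10% FBS, at 1 × 10⁵/mL in exponential growth and 60–70% confluent, were exposed 24 h at 37 °C to compounds from DMSO stocks (final DMSO ≤0.5%). Controls were cells alone or with DMSO, and 1 mM sodium nitroprusside as positive control. Cells were scraped, mixed 1:1 with 0.4% Trypan blue and counted on a hemocytometer by two operators. Result given as % viable cells.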

[2] = Cytotoxicity against human EAhy926 cells assessed as cell survival at 0.05 ug/mL after 24 hrs by trypan blue exclusion assay; assay type: cell-based, EA.hy 926; conditions: read-out: Survival; method in brief: as §2
Enterococcus faecalis = test: Antibacterial activity against Streptococcus faecalis after 18 to 22 hrs by broth microdilution method; assay type: functional; method in brief: as §1
Enterobacter = test: Antibacterial activity against Enterobacter after 18 to 22 hrs by broth microdilution method; assay type: functional; method in brief: as §1
[3] = test system: Staphylococcus epidermidis; test: Antibacterial activity against Staphylococcus epidermidis after 18 to 22 hrs by broth microdilution method; assay type: functional; method in brief: as §1
Pichia kudriavzevii = test: Antifungal activity against Candida krusei after 24 hrs by broth microdilution method; assay type: functional
Method in brief: (§3)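 Candida isolates from respiratory-tract specimens, tested by NCCLS broth microdilution in Sabouraud dextrose broth. Serial compound dilutions inoculated to 10³/mL, with fungus-only and medium-only controls. Incubated 24 h at 37 °C. MIC was the lowest concentration with complete visible growth inhibition.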

Helicobacter pylori [4] = test: Antibacterial activity against metronidazole-resistant Helicobacter pylori isolate 20 after 72 hrs by agar dilution method; assay type: functional; conditions: isolate 20, 72 h
Method in brief: (§4)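 H. pylori clinical isolates (ATCC 43504 control each session) stored at -80 °C and subcultured twice on Columbia agar with 10% horse serum and 0.25% yeast extract. Suspensions of 0.5 McFarland were spotted by Steer's replicator at about 5 × 10⁵ CFU/spot onto agar with twofold compound dilutions. Plates were incubated 72 h at 37 °C in 10% CO₂. MIC was the lowest concentration without visible growth.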

Staphylococcus aureus = test: Antibacterial activity against Staphylococcus aureus after 18 to 22 hrs by broth microdilution method; assay type: functional; method in brief: as §1
Helicobacter pylori [5] = test: Antibacterial activity against metronidazole-resistant Helicobacter pylori isolate 18 after 72 hrs by agar dilution method; assay type: functional; conditions: isolate 18, 72 h; method in brief: as §4
[Candida] sake = Antifungal activity against Candida sake after 24 hrs by broth microdilution method; assay type: functional; conditions: Fermentozyma sake; method in brief: as §3
Klebsiella oxytoca = test: Antibacterial activity against Klebsiella oxytoca after 18 to 22 hrs by broth microdilution method; assay type: functional; method in brief: as §1
[6] = Cytotoxicity against human EAhy926 cells assessed as cell survival at 5 ug/mL after 24 hrs by MTT assay; assay type: cell-based, EA.hy 926; conditions: read-out: Survival
Helicobacter pylori [7] = test: Antibacterial activity against metronidazole-resistant Helicobacter pylori NCTC 11637 after 72 hrs by agar dilution method; assay type: functional; conditions: NCTC 11637, 72 h; method in brief: as §4
[8] = test system: Staphylococcus haemolyticus; test: Antibacterial activity against Staphylococcus haemolyticus after 18 to 22 hrs by broth microdilution method; assay type: functional; method in brief: as §1
Helicobacter pylori [9] = test: Antibacterial activity against Helicobacter pylori ATCC 43504 clinical isolates after 72 hrs by agar dilution method; assay type: functional; conditions: ATCC 43504, 72 h
Method in brief: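 Agar dilution per NCCLS. Twenty clinical strains from duodenal ulcer or gastritis patients, with ATCC 43504 as control in each session, were subcultured twice on Columbia agar plus 10% horse serum and 0.25% yeast extract (72 h, 37 °C, 10% CO₂). Inoculum of 0.5 McFarland in Wilkins Chalgren broth, about 5 × 10⁵ CFU/spot by Steer's replicator. Plates held twofold compound dilutions down to 0.0039 µg/mL and were incubated 72 h at 37 °C, 10% CO₂. MIC was the lowest concentration inhibiting visible growth.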

Proteus vulgaris = test: Antibacterial activity against Proteus vulgaris after 18 to 22 hrs by broth microdilution method; assay type: functional; method in brief: as §1
[10] = Cytotoxicity against human EAhy926 cells assessed as cell survival at 50 ug/mL after 24 hrs by trypan blue exclusion assay; assay type: cell-based, EA.hy 926; conditions: read-out: Survival; method in brief: as §2
Klebsiella aerogenes = test: Antibacterial activity against Enterobacter aerogenes after 18 to 22 hrs by broth microdilution method; assay type: functional; method in brief: as §1
[11] = Cytotoxicity against human EAhy926 cells assessed as cell survival at 5 ug/mL after 24 hrs by trypan blue exclusion assay; assay type: cell-based, EA.hy 926; conditions: read-out: Survival; method in brief: as §2
Escherichia coli = test: Antibacterial activity against Escherichia coli after 18 to 22 hrs by broth microdilution method; assay type: functional; method in brief: as §1
Candida albicans = test: Antifungal activity against Candida albicans after 24 hrs by broth microdilution method; assay type: functional; method in brief: as §3
AGS [12] = test: Antiinflammatory activity in human AGS cells assessed as inhibition of IL-8 production at 0.5 ug/mL after 24 hrs; assay type: functional, cell-based
Method in brief: (§5)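 AGS gastric adenocarcinoma cells were grown in F-12K with 10% FBS. They were seeded at 1 × 10⁵/mL for 24 h, preincubated 1 h with compound at 5 or 0.5 µg/mL, then exposed to H. pylori.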

Helicobacter pylori [13] = test: Antibacterial activity against metronidazole-resistant Helicobacter pylori isolate 8 after 72 hrs by agar dilution method; assay type: functional; conditions: isolate 8, 72 h; method in brief: as §4
Citrobacter freundii = test: Antibacterial activity against Citrobacter freundii after 18 to 22 hrs by broth microdilution method; assay type: functional; method in brief: as §1
AGS (Homo sapiens) = test: Cytotoxicity against human AGS cells assessed as cell survival at 50 ug/mL after 24 hrs by MTT assay
[14] = Cytotoxicity against human EAhy926 cells assessed as cell survival at 0.5 ug/mL after 24 hrs by MTT assay; assay type: cell-based, EA.hy 926; conditions: read-out: Survival
AGS [15] = test: Antiinflammatory activity in human AGS cells assessed as inhibition of IL-8 production at 5 ug/mL after 24 hrs; assay type: functional, cell-based; method in brief: as §5
Helicobacter pylori [16] = test: Antibacterial activity against metronidazole-resistant Helicobacter pylori isolate 1 after 72 hrs by agar dilution method; assay type: functional; conditions: isolate 1, 72 h; method in brief: as §4

Row | Compound | MIC (Klebsiella pneumoniae) [µg/mL] | MIC (Staphylococcus hominis) [µg/mL] | viability at 24 h, 0.5 ug/mL [1] [%] | viability at 24 h, 0.05 ug/mL [2] [%] | MIC (Enterococcus faecalis) [µg/mL] | MIC (Enterobacter) [µg/mL] | MIC [3] [µg/mL] | MIC (Pichia kudriavzevii) [µg/mL] | MIC (Helicobacter pylori [4]) [µg/mL] | MIC (Staphylococcus aureus) [µg/mL] | MIC (Helicobacter pylori [5]) [µg/mL] | MIC ([Candida] sake) [µg/mL] | MIC (Klebsiella oxytoca) [µg/mL] | viability at 24 h, 5 ug/mL [6] [%] | MIC (Helicobacter pylori [7]) [µg/mL] | MIC [8] [µg/mL] | MIC50 (Helicobacter pylori [9]) [µg/mL] | MIC90 (Helicobacter pylori [9]) [µg/mL] | MIC (Proteus vulgaris) [µg/mL] | viability at 24 h, 50 ug/mL [10] [%] | other results
1 | CCOC(=O)c1ccc(NC(=O)c2cc3cc(C)ccc3oc2=O)cc1 | > 128 | > 128 | 77 | 80 | > 128 | > 128 | > 128 | > 128 | 2 (≈ 5.69 µM) | > 128 | 2 (≈ 5.69 µM) | > 128 | > 128 | 81 | 4 (≈ 11.4 µM) | > 128 | 4 (≈ 11.4 µM) | 8 (≈ 22.8 µM) | > 128 | 14 | MIC (Klebsiella aerogenes): > 128 µg/mL; viability at 24 h, 5 ug/mL [11]: 59%; MIC (Escherichia coli): > 128 µg/mL; MIC (Candida albicans): > 128 µg/mL; inhibition (AGS [12]): inactive; MIC (Helicobacter pylori [13]): 8 µg/mL (≈ 22.8 µM); MIC (Citrobacter freundii): > 128 µg/mL; viability at 24 h, 50 ug/mL (AGS (Homo sapiens)): 63%; viability at 24 h, 0.5 ug/mL [14]: 99%; inhibition (AGS [15]): inactive; MIC (Helicobacter pylori [16]): 8 µg/mL (≈ 22.8 µM)
2 | CCOC(=O)c1ccc(NC(=O)c2cc3cc(O)ccc3oc2=O)cc1 | > 128 | > 128 | 83 | 93 | > 128 | > 128 | > 128 | > 128 | 2 (≈ 5.66 µM) | > 128 | 8 (≈ 22.6 µM) | > 128 | > 128 | 99 | 8 (≈ 22.6 µM) | > 128 | 4 (≈ 11.3 µM) | 8 (≈ 22.6 µM) | > 128 | 77 | MIC (Klebsiella aerogenes): > 128 µg/mL; viability at 24 h, 5 ug/mL [11]: 80%; MIC (Escherichia coli): > 128 µg/mL; MIC (Candida albicans): > 128 µg/mL; inhibition (AGS [12]): inactive; MIC (Helicobacter pylori [13]): 2 µg/mL (≈ 5.66 µM); MIC (Citrobacter freundii): > 128 µg/mL; viability at 24 h, 50 ug/mL (AGS (Homo sapiens)): 82%; viability at 24 h, 0.5 ug/mL [14]: 99%; inhibition (AGS [15]): inactive; MIC (Helicobacter pylori [16]): 4 µg/mL (≈ 11.3 µM)
3 | CCOC(=O)c1ccc(NC(=O)c2cc3ccc(O)cc3oc2=O)cc1 | > 128 | > 128 | 95 | 96 | > 128 | > 128 | > 128 | > 128 | 2 (≈ 5.66 µM) | > 128 | 8 (≈ 22.6 µM) | > 128 | > 128 | 82 | 8 (≈ 22.6 µM) | > 128 | 8 (≈ 22.6 µM) | 8 (≈ 22.6 µM) | > 128 | 64 | MIC (Klebsiella aerogenes): > 128 µg/mL; viability at 24 h, 5 ug/mL [11]: 92%; MIC (Escherichia coli): > 128 µg/mL; MIC (Candida albicans): > 128 µg/mL; inhibition (AGS [12]): inactive; MIC (Helicobacter pylori [13]): 4 µg/mL (≈ 11.3 µM); MIC (Citrobacter freundii): > 128 µg/mL; viability at 24 h, 50 ug/mL (AGS (Homo sapiens)): 78%; viability at 24 h, 0.5 ug/mL [14]: 99%; inhibition (AGS [15]): inactive; MIC (Helicobacter pylori [16]): 8 µg/mL (≈ 22.6 µM)
4 | O=C(O)c1ccc(NC(=O)c2cc3ccc(O)cc3oc2=O)cc1 | > 128 | > 128 | 93 | 98 | > 128 | > 128 | > 128 | > 128 | 8 (≈ 24.6 µM) | > 128 | 8 (≈ 24.6 µM) | > 128 | > 128 | 99 | 8 (≈ 24.6 µM) | > 128 | 8 (≈ 24.6 µM) | 16 (≈ 49.2 µM) | > 128 | 82 | MIC (Klebsiella aerogenes): > 128 µg/mL; viability at 24 h, 5 ug/mL [11]: 92%; MIC (Escherichia coli): > 128 µg/mL; MIC (Candida albicans): > 128 µg/mL; inhibition (AGS [12]): inactive; MIC (Helicobacter pylori [13]): 4 µg/mL (≈ 12.3 µM); MIC (Citrobacter freundii): > 128 µg/mL; viability at 24 h, 50 ug/mL (AGS (Homo sapiens)): 77%; viability at 24 h, 0.5 ug/mL [14]: 99%; inhibition (AGS [15]): inactive; MIC (Helicobacter pylori [16]): 8 µg/mL (≈ 24.6 µM)
